Assay outcomes as filed in PubChem.
STAT3 activator: STAT3 signaling activation. U3A cells, IL-6 STAT3-luciferase reporter, luminescence; 100% = signal with IL-6 EC80 alone. activation (% of control), % at 5.6 µM. 190,000 compounds, 0.91% hits. AID 871;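 active = activation above the screen-wide mean of compound activation plus 3 SD, cut at about 130% in these data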;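 note: 0% = background luminescence of wells with medium and substrate only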
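Test system: STAT3-luciferase reporter U3A cells; Detection: reporter luminescence signal; Times: 1 h compound pre-exposure, 6 h IL-6 stimulation, 37 °C; Benchmarks: IL-6-only high control; Also added: IL-6 stimulus at 33 ng/mL final.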
FXN GAA850 act: activators of GAA850 frataxin (FXN) promoter; activation, % at 6 µM; 360,000 compounds, 0.56% hits; HEK293 lucGAA850 FXN promoter luciferase reporter, 24 h; percent of 10 µM SAHA response;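 active = activation above the average of all compounds screened plus 3 SD, cutoff fixed separately per campaign, cut at about 7.5% in these data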;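 note: 0% = DMSO wells and 100% = 10 µM SAHA wells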
ABCB6 inh 2: blocks the human ABCB6 transporter | fluorescence ratio to DMSO, % at 10 µM | Q9NP58 | 360,000 compounds, 0.19% hits | K562-ABCB6 porphyrin accumulation, flow cytometry, 1 h; stronger effect = lower value | AID 602162;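 active = fluorescence ratio to DMSO below 75%, the collection mean minus 3 SD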;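 note: signal is porphyrin accumulated inside mitochondria; 100% equals median channel fluorescence of DMSO control wells; lower ratio means ABCB6 inhibition with less porphyrin fluorescence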
AHR act: activates the human aryl hydrocarbon receptor. P35869. AHR-responsive luciferase reporter cells, luminescence. activation, % at 5 µM. 320,000 compounds, 2.5% hits; in the data active = activation above about 47%;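 note: 0% = vehicle wells and 100% = reference agonist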
Target sequence (P35869 whole entry, looked up): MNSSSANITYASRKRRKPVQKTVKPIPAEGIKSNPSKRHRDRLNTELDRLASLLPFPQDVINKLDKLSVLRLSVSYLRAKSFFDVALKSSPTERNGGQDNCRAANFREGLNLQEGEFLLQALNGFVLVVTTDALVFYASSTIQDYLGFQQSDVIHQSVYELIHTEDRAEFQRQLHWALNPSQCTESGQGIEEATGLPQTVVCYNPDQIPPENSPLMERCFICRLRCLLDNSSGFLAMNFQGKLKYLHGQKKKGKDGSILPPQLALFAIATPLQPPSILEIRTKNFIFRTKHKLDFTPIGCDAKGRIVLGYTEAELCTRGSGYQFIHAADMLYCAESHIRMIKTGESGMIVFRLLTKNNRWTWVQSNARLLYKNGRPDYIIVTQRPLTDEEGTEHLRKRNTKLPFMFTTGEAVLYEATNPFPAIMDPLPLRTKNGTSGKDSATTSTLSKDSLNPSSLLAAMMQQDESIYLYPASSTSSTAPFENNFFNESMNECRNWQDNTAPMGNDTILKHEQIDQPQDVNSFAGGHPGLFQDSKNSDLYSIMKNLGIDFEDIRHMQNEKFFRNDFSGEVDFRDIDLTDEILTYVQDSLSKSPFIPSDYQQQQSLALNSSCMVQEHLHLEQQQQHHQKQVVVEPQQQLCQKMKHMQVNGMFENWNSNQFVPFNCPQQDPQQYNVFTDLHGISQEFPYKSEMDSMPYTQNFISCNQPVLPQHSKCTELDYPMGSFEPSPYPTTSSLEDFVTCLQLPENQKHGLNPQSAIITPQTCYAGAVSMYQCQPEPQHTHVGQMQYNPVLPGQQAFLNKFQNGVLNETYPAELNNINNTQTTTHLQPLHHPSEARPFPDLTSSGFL
Active calls of the source: *; nt = not tested or not shown. The list is not random: actives were taken first. Their share in the collection is about 3.3%.

SMILES	STAT3 activator	FXN GAA850 act	ABCB6 inh 2	AHR act
O=C(Nc1ccc(S(=O)(=O)Nc2nccs2)cc1)/C(=C/c1ccccc1Cl)NC(=O)c1ccccc1	78	3	97	2
CCNc1nc(Nc2ccc(C)c(Cl)c2)c2cnn(C)c2n1	nt	3	96	54*
Cc1cc(OCC(=O)N2CCN(c3ccccn3)CC2)c(C)cc1Br	nt	2	93	54*
O=C(CSc1nc2c(sc3ccccc32)c(=O)n1-c1ccccc1)NCc1ccco1	108	-3	96	113*
CCOc1ccc(CNc2ccc3c(c2)ncn3C)cc1	96	1	96	29
COc1cc2ccccc2cc1C(=O)Nc1ccc(Br)cn1	nt	4	101	nt
CCOc1ccccc1NC(=O)CN1CCc2ccccc2C1	nt	0	94	15
Cc1ccc(NC(=O)c2cncc(Br)c2)cc1S(=O)(=O)N(C)C	117	6	96	67*
CCOC(=O)C(CC)n1cnc2c(nnn2-c2ccccc2)c1=O (stereo not given)	nt	-1	99	2
Cc1cccc(C(=O)OCC(=O)c2ccc(CC(=O)N3CCOCC3)s2)c1C	nt	0	101	1
O=C(NC1CCCCC1)C1c2ccccc2OCC(=O)N1Cc1cccnc1 (stereo not given)	nt	nt	99	nt
Cc1[nH]n(-c2ccccc2)c(=O)c1C(C[N+](=O)[O-])c1ccccc1Cl (stereo not given)	109	2	106	68*
CC1CCc2sc(C(=O)NCCCn3ccnc3)cc2C1 (stereo not given)	nt	2	97	51*
Cc1cc2nc(C3CCCCC3)c(Cc3ccsc3)n2c(C)c1Br	nt	nt	108	nt
Cc1cc(-n2c(SCC(=O)NCCC3=CCCCC3)nc3n[nH]c(C)c3c2=N)ccc1Cl	nt	-4	95	53*
COC(=O)c1cn[nH]c1NC(=S)Nc1ccc(Cl)c(Cl)c1	77	-1	94	48*
C[C@H]1CN([C@@H](C)CO)C(=O)c2cc(Br)cnc2O[C@@H]1CN(C)C(=O)CN(C)C	nt	-1	97	nt
CCc1ccc(N2CC(C(=O)OCC(=O)N(CC)c3c(N)n(Cc4ccccc4)c(=O)[nH]c3=O)CC2=O)cc1 (stereo not given)	nt	0	98	nt
Cc1ccsc1C1NC(=O)c2c(sc3c2CCCC3)N1 (stereo not given)	108	3	96	114*
Brc1ccc2[nH]c3c(N4CCc5ccccc5C4)ncnc3c2c1	69	nt	nt	51*
Cc1ccc(-n2cc(-c3ccc([N+](=O)[O-])cc3)[nH]c2=S)c(C)c1	104	3	100	2
COc1ccc(S(=O)(=O)N2CCCCC2c2cc(C(=O)Nc3ccccc3)no2)cc1 (stereo not given)	nt	0	98	nt
COc1ccc(Oc2nnnn2-c2ccccc2)cc1	94	3	106	4
O=C(Nc1ccc(Cl)c(Cl)c1)c1ccc2c(c1)OCO2	nt	0	96	34
CC1Oc2ccccc2OC1(O)c1ccccn1 (stereo not given)	91	0	92	-1
SMILES	STAT3 activator	FXN GAA850 act	ABCB6 inh 2	AHR act
COc1ccccc1-c1nnc(NC(=O)C(C)SC2=NCCS2)s1 (stereo not given)	87	1	98	57*
Cc1cccc(C2(c3cccc(C)c3)CC2C(=O)Nc2ccc([N+](=O)[O-])cc2O)c1 (stereo not given)	101	-9	99	77*
COc1ccccc1NC(=O)c1cc(C)nc2ccccc12	101	0	98	74*
O=[N+]([O-])c1cccc(-c2ccc(/C=N/NC(=S)Nc3cccc(F)c3)o2)c1	nt	2	94	49*
Cc1cc(Nc2cccc(Cl)c2)nc(N2CCOCC2)n1	100	1	95	52*
CCN1C(=O)C(NC(C)=O)c2cc(OC)ccc21 (stereo not given)	101	-2	109	0
CC(=O)n1nc(-c2ccccc2)cc1-c1ccccc1	nt	6	103	58*
COc1ccc(C(=O)CC(=O)C(=O)Nc2cc(Cl)c(OC)cc2OC)cc1	108	0	97	77*
[O-]/C(=C(\C(=S)Nc1cccc2ccccc12)[n+]1ccccc1)c1ccc2c(c1)OCCO2	134*	-14	101	39
CCc1ccc(Nc2cnn(-c3nc4ccccc4s3)c(=O)c2Cl)cc1	105	-3	96	49*
Cc1cc(C)nc(N(C#N)CC(=O)c2ccccc2)n1	84	-3	100	44
CCn1nc(C)cc1-c1nnc(Sc2ncc([N+](=O)[O-])s2)n1C	nt	-9	101	2
Cc1c(O)nc(SCC(=O)Nc2nccs2)n(-c2ccccc2F)c1=O	nt	5	92	nt
CCn1ncc(Cl)c1C(=O)Nc1cc([N+](=O)[O-])ccc1OC	85	1	104	60*
COc1cccc2c1OCC/C2=N\NC(=O)COc1ccccc1C	96	1	112	48*
CC(C)(C)n1nnnc1C(c1ccc(C(F)(F)F)cc1)N(Cc1ccccc1)Cc1ccco1 (stereo not given)	103	0	97	-2
COc1ccc(-c2sc3ccc(OC)cc3c2C#CCCO)cc1	nt	4	101	61*
COc1ccc(Cl)cc1/C=C/c1ccc2cccc(O)c2n1	nt	2	103	66*
Cc1ccc(C(=O)OCC(=O)c2c[nH]c3ccccc23)cc1	133*	6	96	14
O=C(c1cccs1)N1CCN(C/C=C/c2ccccc2)CC1	102	1	101	-1
c1ccc(CNC2=NCCC2)nc1	98	-1	100	0
CN(C)c1ccc(P(=O)(OC2CCCCC2)C(O)c2ccncc2)cc1 (stereo not given)	nt	1	97	-2
CCn1c(=O)c(-c2nc3ccccc3[nH]2)c(O)c2ccccc21	89	nt	nt	69*
O=C(Nc1ccc2c(c1)OCO2)C(c1ccccc1)N1CCCCC1 (stereo not given)	nt	-3	99	60*
CCOC(=O)c1c(CN2CCN(C)CC2)n(-c2ccccc2)c2cc(Br)c(O)cc12	nt	-2	93	0
SMILES	STAT3 activator	FXN GAA850 act	ABCB6 inh 2	AHR act
CCc1ccc2c(CN3CCc4cc(OC)c(OC)cc4C3)cc(=O)oc2c1	131	0	101	74*
CC(C)c1nnc(NC(=O)c2nc(S(=O)(=O)Cc3ccccc3F)ncc2Cl)s1	nt	nt	nt	0
CCN(C(=O)COC(=O)C1CC1C)c1c(N)n(Cc2ccccc2)c(=O)[nH]c1=O (stereo not given)	nt	1	101	nt
COC(=O)c1cc(NS(=O)(=O)c2ccc(N3CCOCC3)c([N+](=O)[O-])c2)cc(C(=O)OC)c1	106	2	98	4
O=C(CN1C(=O)c2cccnc2Oc2ccc(Cl)cc21)N1CCCC1	nt	1	96	0
Cn1cccc1C(=O)NC(=O)COC(=O)CNC(=O)c1ccc(Cl)cc1Cl	94	1	122	2
Nc1cc(=O)[nH]c(=O)n1CCCc1ccccc1	nt	2	101	-2
Cc1nn(-c2ccc(Cl)cc2Cl)c(=O)c2ccccc12	100	2	96	0
C=CCn1c(SCC(=O)N2CCN(C(=O)OCC)CC2)nc2c([nH]c3ccccc32)c1=O	nt	2	97	nt
CCCCc1c(C)nn(-c2nnc3c4ccccc4n(CC)c3n2)c1C	88	0	98	52*
COc1cc(/C=C/C(=O)N2CCCc3ccccc32)cc(OC)c1OC	99	-1	100	55*
Cc1ccc(NC(=O)c2ccco2)c(NC(=O)c2ccc(Cl)cc2)c1	nt	-4	98	56*
